XBP1 UPR activ: activators of adaptive arm of unfolded protein response (XBP1); activation, % at 20 µM; AID 463104; actives 0.33% (n = 330,000); CHO-XBP1 luciferase reporter, IRE1-XBP1 UPR activation, luminescence; percent of tunicamycin response, DMSO as zero;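 active means versus positive control, 20 µM dose yields 30% or more activation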;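 further: 100% = tunicamycin at 10 µg/mL and 0% = DMSO only wells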
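incubation = overnight seeding at 37 °C, 6 h compound treatment at 37 °C | assay system = CHO-XBP1 cells stably carrying IRE1-XBP1-driven luciferase reporter | input = 1000 cells per well | detection = luciferase luminescence | dosing = single point, 20 µM final compound, 1% DMSO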
CHOP inh: inhibitors of CHOP induction in ER stress response. CHO-K1 CHOP-promoter luciferase, tunicamycin-induced, 15-18 h. actives 3.8% (n = 220,000). AID 2732. inhibition, % at 10 µM;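 active means compounds that reduced the stress-induced luciferase reporter signal by more than about 70% of percent inhibition, limit read from the data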;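 further: 0% = tunicamycin plus vehicle and 100% = wells without tunicamycin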
NOD2-RIPK2 inh: blocks binding of human NOD2 to RIPK2; O43353; inhibition, % at 4.98 µM; actives 0.38% (n = 360,000); CHO BLA complementation NOD2-RIPK2, CCF4 ratio; in the data active means inhibition above about 21%;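 further: 0% = vehicle only and 100% = reference blocker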
CHOP UPR activ: activators of apoptotic arm of unfolded protein response (CHOP); CHO-CHOP luciferase reporter, UPR activation, luminescence; percent of tunicamycin response over DMSO baseline; activation, % at 10 µM; actives 0.34% (n = 330,000);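 active means at 10 µM dose, activation of 40% or more, normalized to positive control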;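 further: 100% = tunicamycin at 10 µg/mL and 0% = DMSO alone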
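Evaluation: % reporter activation, DMSO baseline versus tunicamycin full activation; System: CHO-CHOP luciferase reporter cell line; Input: 500 cells/well; Incubation: 6 h compound treatment, 37 °C; Measured by: Steady-Glo luciferase luminescence; Dosing: one dose, 10 µM in 0.5% DMSO; Buffer or medium: F12 medium, 10% FBS; Benchmarks: positive tunicamycin 10 µg/mL, negative DMSO alone.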
TLR9-MyD88 block: TLR9-MyD88 interaction inhibition. actives 0.21% (n = 340,000). Q9NR96+Q99836. CHO BLA complementation TLR9-MyD88, CCF4 FRET ratio. inhibition, % at 4.98 µM;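 active means inhibition above the mean over all tested compounds plus 3 SD, cut at about 21% in these data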;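 further: 0% = DMSO only wells and 100% = clavulanate BLA inhibitor control wells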
TLR4-MyD88 BLA: inhibitors of human TLR4-MyD88 binding | inhibition, % at 8.4 µM | actives 0.18% (n = 200,000) | HeLa CL3-4 TLR4/MyD88 BLA complementation, FRET ratio | O00206+Q99836 | AID 861; in the data active means inhibition above about 25%;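 further: 0% = vehicle and 100% = reference inhibitor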
CHOP inh conf: confirmation of CHOP induction inhibitors. actives 45% (n = 2,100). inhibition, % at 10 µM. shares compounds with CHOP inh. AID 504437. CHO-CHOP promoter luciferase reporter, tunicamycin-induced, luminescence;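 active means mean of three repeat readings of reporter signal inhibition above a set limit, cut at about 70% in these data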;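 further: 0% = tunicamycin plus vehicle and 100% = wells lacking tunicamycin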
UPR CHOP confirm: apoptotic UPR (CHOP) activation, confirmed; shares compounds with CHOP UPR activ; CHO-CHOP cells, CHOP-luciferase reporter luminescence; percent of tunicamycin response, DMSO as zero; activation, % at 10 µM; actives 64% (n = 1,000); AID 463112; in the data active means activation above about 33%;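 further: 0% = DMSO wells and 100% = tunicamycin 10 µg/mL wells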
Numbers without * were called inactive; x = not tested or not shown. The full list was thinned out, with hits kept by preference.

SMILES	XBP1 UPR activ	CHOP inh	NOD2-RIPK2 inh	CHOP UPR activ	TLR9-MyD88 block	TLR4-MyD88 BLA	CHOP inh conf	UPR CHOP confirm
COc1ccc(C2=C/C(=C/c3cccnc3)C(=O)O2)cc1OC	0	105*	5	0	-14	-7	14	x
CC1=NOC(=O)/C1=C\c1ccc(-c2cc(Cl)ccc2Cl)o1	-8	114*	3	69*	7	5	-20	-9
Nc1ccc(N=Nc2ccccc2O)c(N)c1	4	x	-9	6	x	x	x	x
CCOc1cc(C=C(C(=O)OC)C(=O)OC)ccc1OCc1ccc([N+](=O)[O-])cc1	-5	99*	21	220*	1	-3	-40	242*
N/C(=N\OC(=O)Cc1ccccc1)c1ccccc1Cl	7	-14	-2	4	9	7	x	x
CCOC(=O)C1=C(C)N(C)C(C)=C(C(=O)OCC)C1c1ccncc1	-3	-4	9	-1	-7	5	x	x
NC(=O)c1c(NC(=O)CN2C(=O)NC(Cc3ccccc3)C2=O)sc2c1CCC2 (centres undefined)	-2	22	-3	-2	-19	x	x	x
COc1ccccc1N1CCN(Cc2ccc(O)c3ncccc23)CC1	18	102*	-2	113*	-8	7	-66	97*
CCOC(=O)C1=C(Cc2ccc(Cl)cc2)C(=O)c2ccccc2C1=O	-1	107*	29*	118*	2	8	45	37*
O=C(Nc1ccc(OC(F)F)cc1)c1ncc(Cl)c(Cl)c1Cl	-3	16	-5	0	-1	-4	x	x
Cc1ccc(-c2cc(NC(=O)CCl)n(-c3ccccc3)n2)cc1	-1	x	8	82*	7	0	-150	99*
CCc1noc(C)c1C(=O)NNC(=O)COc1ccccc1C	-1	x	-2	-2	1	x	x	x
COc1cccc(C(=O)C(C#N)=C(SC)SC)c1	-4	102*	-5	119*	-5	x	118*	3
Cc1cc2cc(C(c3nnnn3CC3CCCO3)N3CCCc4ccccc43)c(=O)[nH]c2cc1C (centres undefined)	x	41	-4	x	1	1	x	x
Cn1c(-c2cccc(OCc3ccccc3)c2)nc2c1c(=O)[nH]c(=O)n2Cc1ccccc1	16	106*	-9	76*	-4	2	79*	144*
Cc1ccc(Cn2nnc3c(=O)[nH]c(C4CCCN(S(=O)(=O)c5ccccc5)C4)nc32)cc1 (centres undefined)	0	29	0	0	1	3	x	x
Cc1cc(NC(=O)CCS(=O)(=O)c2nc(-c3ccccc3)cc(C(F)(F)F)n2)no1	-9	x	23*	138*	11	x	-229	466*
O=C1Nc2ccccc2/C1=C/C(=O)c1cccs1	12	104*	13	74*	-3	5	-47	125*
CN(Cc1ccccc1)C(=O)C1CCN(S(=O)(=O)c2cccc3nonc23)CC1	0	x	3	1	-6	x	x	x
Cc1nc(NC(=O)/C=C/c2ccccc2)n[nH]1	-1	97*	5	44*	1	-17	49	35*
OCc1ccccc1N=c1ssnc1Cl	-1	42	x	3	x	13	x	x
COc1ccc(OC)c(CN2CCCC(CO)C2)c1 (centres undefined)	-5	10	-10	0	-4	1	x	x
O=C(O)CN1C(=O)/C(=C/C=C/c2ccccc2)SC1=S	-1	-10	-4	-2	-9	-12	x	x
CCN1CCN(Cc2ccc(NC(=O)c3ccc(C)c(NC(=O)c4c[nH]c5cc(C(F)(F)F)ccc5c4=O)c3)cc2C(F)(F)F)CC1	-2	104*	3	68*	3	x	114*	-5
O=C(CCl)c1ccc(Cc2ncc(C(F)(F)F)cc2Cl)s1	8	104*	8	169*	-9	-13	-119	169*
SMILES	XBP1 UPR activ	CHOP inh	NOD2-RIPK2 inh	CHOP UPR activ	TLR9-MyD88 block	TLR4-MyD88 BLA	CHOP inh conf	UPR CHOP confirm
COc1cccc(-n2nnnc2S(C)(=O)=O)c1	-8	113*	49*	-11	22*	7	115*	x
CCOC(=O)c1cc(-c2ccccc2)nc2c1c(C)nn2-c1ccccn1	5	103*	7	1	-14	-2	108*	x
O=C1Nc2ccccc2N=C(c2ccccc2)C1N(C(=O)c1ccnc2ccccc12)c1ccccc1 (centres undefined)	x	x	2	x	x	x	x	x
O=C(/C=C/Sc1ccc(C(F)(F)F)cn1)c1ccccc1	-1	104*	1	84*	0	x	-31	47*
CCOc1ccc(CN2CCN(CCCc3ccccc3)CC2CCO)cc1 (centres undefined)	-5	x	5	2	4	x	x	x
CC(=O)Nc1cccc(/C(C)=N/NS(=O)(=O)c2ccc(C)cc2)c1	2	-6	-2	0	-2	-7	x	x
COc1ccc(CC(=O)Nc2cccc(-c3nnc(-c4ccccc4)o3)c2)cc1OC	x	x	4	x	-8	0	x	x
CCOC(=O)c1ccc(N2C(=O)C=CC2=O)cc1	-4	112*	1	47*	10	10	-37	33*
O=C(O)C1=C[C@H](c2ccc3c(c2)OCO3)C[C@H](OCCCCO)O1	-1	x	-10	2	1	x	x	x
O=C1CC(c2cccc(Cl)c2)CC(O)=C1C=Nc1cccc(Cl)c1 (centres undefined)	0	99*	6	52*	4	-16	72*	3
O=C1NN(c2ccccc2)C(=O)/C1=C/c1ccc(Sc2ccc(Cl)cc2)o1	3	98*	-10	61*	3	x	78*	43*
O=[N+]([O-])C1C(c2ccccc2)C12c1ccccc1-c1ccccc12 (centres undefined)	x	x	4	x	5	x	x	x
Cc1ccc(NC(=O)Cc2ccccc2)cc1S(=O)(=O)N1CCOCC1	-2	x	-3	1	-3	x	x	x
Cc1ccc(NC(=O)CSc2ccccc2NC(=O)c2ccccc2Cl)cc1Cl	-1	-19	15	7	20	8	x	x
CC(C)Oc1ccc(C(=O)Nc2ccc(NC(=O)c3ccco3)c(Cl)c2)cc1	1	9	-4	1	5	0	x	x
CCOC(=O)/C(=C\c1ccc(Cl)cc1)c1nc2sc(C)c(C)c2c(=O)[nH]1	-2	107*	6	59*	7	7	-45	198*
CCOc1cc(NC(=O)CCl)c(OCC)cc1NC(=O)CCl	-4	98*	1	153*	1	x	79*	87*
